Reference: ChEMBL document CHEMBL5150021, “Identification of 5-(Aryl/Heteroaryl)amino-4-quinolones as Potent Membrane-Disrupting Agents to Combat Antibiotic-Resistant Gram-Positive Bacteria” (J Med Chem, 2022)
Converted amounts (≈) assume the structure as drawn. The source made the active and inactive calls. The calls are words filed in the database; no cut-off is given here.

What was measured:
Erythrocyte = assay: Hemolytic activity in sheep erythrocytes at 32 ug/ml incubated for 1 hr; format: toxicity, cell-based, Ovis aries; settings: dose 32 µg/ml
How it was run: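 4% sheep erythrocytes mixed 1:1 with twofold serial compound dilutions in PBS, incubated stationary 1 h at 37 °C, then centrifuged at 500g for 5 min. Supernatant A540 is measured and percent hemolysis is calculated relative to DMSO vehicle (0%) and Triton X-100 (100%). Triplicate, mean ± SD.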

Staphylococcus aureus [1] = assay: Antibacterial activity against methicillin resistant Staphylococcus aureus FPR3757 assessed as inhibition of bacterial growth incubated for 24 hrs by CLSI based method; format: functional; settings: read-out: MIC100
How it was run: (§1)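 It was mixed 1:1 with twofold serial compound dilutions and incubated stationary at 37 °C for 24 h. MIC was the lowest concentration giving complete inhibition of observable growth, with an oxacillin control.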

[2] = tested on: Staphylococcus epidermidis; assay: Antibacterial activity against Staphylococcus epidermidis NIF104008 assessed as inhibition of bacterial growth incubated for 24 hrs by CLSI based method; format: functional
How it was run: (§2)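 Broth microdilution per CLSI. Equal volume of twofold serial compound dilutions added. Incubated stationary at 37 °C for 24 h. MIC taken as lowest concentration giving complete inhibition of visible growth. Oxacillin control for Gram-positives, ceftriaxone for Gram-negatives.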

Staphylococcus simulans [3] = assay: Antibacterial activity against Staphylococcus simulans assessed as inhibition of protein synthesis at 5 times MIC measured upto 60 mins by [3H]-L-isoleucine incorporation based scintillation counter analysis; format: functional; settings: 1 h
How it was run: (§3)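 Aliquots taken 0–60 min, precipitated with ice-cold 10% TCA, filtered, washed, scintillation counted. Percent inhibition is relative to DMSO control at 60 min; triplicate.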

Cell membrane [4] = assay: Induction of cell membrane damage in Staphylococcus aureus USA300 assessed as mesosome-like membrane inclusions at 1 times MIC measured after 1 hrs by TEM analysis
How it was run: (§4)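 Fixed in glutaraldehyde/paraformaldehyde in cacodylate pH 7.4, post-fixed with osmium tetroxide, stained with uranyl acetate, resin-embedded, thin-sectioned and imaged by TEM.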

Enterococcus faecalis [5] = assay: Antibacterial activity against Enterococcus faecalis DHMC #1 assessed as inhibition of bacterial growth incubated for 24 hrs by CLSI based method; format: functional; how it was run: as §2
Escherichia coli = assay: Antibacterial activity against Escherichia coli DHMC-1 assessed as inhibition of bacterial growth incubated for 24 hrs by CLSI based method; format: functional; how it was run: as §2
Staphylococcus aureus [6] = assay: Antibacterial activity against methicillin resistant Staphylococcus aureus FPR3757 assessed as inhibition of bacterial growth incubated for 24 hrs in presence of 10% FBS by CLSI based method; format: functional
How it was run: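 CLSI broth microdilution against MRSA FPR3757 (USA300) in Mueller–Hinton broth supplemented with 10% serum (fetal bovine or mouse). Inoculum 10⁶ CFU/mL with twofold serial compound dilutions, stationary incubation at 37 °C for 24 h. MIC read as lowest concentration with complete inhibition of visible growth.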

Klebsiella pneumoniae = assay: Antibacterial activity against Klebsiella pneumoniae 7117 assessed as inhibition of bacterial growth incubated for 24 hrs by CLSI based method; format: functional; how it was run: as §2
Staphylococcus simulans [7] = assay: Antibacterial activity against Staphylococcus simulans assessed as inhibition of DNA synthesis at 0.5 to 5 times MIC measured upto 60 mins by [3H]-thymidine incorporation based scintillation counter analysis; format: functional, organism-based; settings: DDE = dose-dependent effect
How it was run: (§5)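 S. simulans was grown in cation-adjusted Mueller–Hinton medium at 37 °C. […] Samples were taken at 0–60 min, precipitated with ice-cold 10% TCA, filtered and counted. Inhibition at 60 min is relative to DMSO control; triplicate.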

Cell membrane [8] = assay: Induction of cell membrane damage in Staphylococcus aureus USA300 assessed as bulging of the septum at 1 times MIC measured after 1 hrs by TEM analysis; how it was run: as §4
Staphylococcus aureus [9] = assay: Antibacterial activity against community-associated methicillin-resistant Staphylococcus aureus USA300 FPR3757 assessed as inhibition of bacterial growth incubated for 24 hrs by CLSI based method; format: functional; how it was run: as §1
Staphylococcus aureus [10] = assay: microbe, parasite or virus in culture; settings: USA300 FPR3757, 24 h
Cell membrane [11] = assay: Induction of cell membrane damage in Staphylococcus aureus USA300 assessed as cross-wall-septum formation with reduced splitting at 1 times MIC measured after 10 mins by TEM analysis; format: subcellular
Staphylococcus aureus [12] = assay: Antibacterial activity against methicillin-resistant Staphylococcus aureus MW2 assessed as inhibition of bacterial growth incubated for 24 hrs by CLSI based method; format: functional; how it was run: as §2
Candida albicans = assay: Antifungal activity against Candida albicans SC5314 assessed as inhibition of bacterial growth incubated for 24 hrs by CLSI based method; format: functional
How it was run: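 Broth microdilution per CLSI. It is mixed 1:1 with twofold serial compound dilutions and incubated stationary at 35 °C for 24 h. MIC is read as the lowest concentration with no observable growth.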

Staphylococcus simulans [13] = assay: Antibacterial activity against Staphylococcus simulans assessed as inhibition of RNA synthesis at 0.5 to 5 times MIC measured upto 60 mins by [3H]-uridine incorporation based scintillation counter analysis; format: functional, organism-based; settings: DDE = dose-dependent effect; how it was run: as §5
Staphylococcus simulans [14] = assay: Antibacterial activity against Staphylococcus simulans assessed as inhibition of DNA synthesis at 5 times MIC measured upto 60 mins by [3H]-thymidine incorporation based scintillation counter analysis; format: functional; settings: 1 h; how it was run: as §3
Staphylococcus aureus [15] = assay: Antibacterial activity against methicillin-resistant Staphylococcus aureus COL assessed as inhibition of bacterial growth incubated for 24 hrs by CLSI based method; format: functional; how it was run: as §2
Staphylococcus aureus [16] = assay: Antibacterial activity against methicillin-resistant Staphylococcus aureus N315 assessed as inhibition of bacterial growth incubated for 24 hrs by CLSI based method; format: functional; how it was run: as §2
Enterobacter cloacae = assay: Antibacterial activity against Enterobacter cloacae ND-21 assessed as inhibition of bacterial growth incubated for 24 hrs by CLSI based method; format: functional; how it was run: as §2
[17] = Induction of drug resistance in Staphylococcus aureus FPR3757 assessed as increase in MIC incubated for 65 days (reference value: 0.25 ug/ml); format: functional; settings: FPR3757, 1560 h, time 65 day
Staphylococcus simulans [18] = assay: Antibacterial activity against Staphylococcus simulans assessed as inhibition of RNA synthesis at 5 times MIC measured upto 60 mins by [3H]-uridine incorporation based scintillation counter analysis; format: functional; settings: 1 h; how it was run: as §3
Staphylococcus simulans [19] = assay: Antibacterial activity against Staphylococcus simulans assessed as inhibition of cell wall synthesis at 5 times MIC measured upto 60 mins by [3H]-glucosamine incorporation based scintillation counter analysis; format: functional; settings: 1 h; how it was run: as §3
Cell membrane [20] = assay: Induction of cell membrane damage in Staphylococcus aureus USA300 assessed as membrane wrinkling at 1 times MIC measured after 1 hrs by TEM analysis; how it was run: as §4
Staphylococcus aureus [21] = assay: Antibacterial activity against methicillin-resistant Staphylococcus aureus NRS71 assessed as inhibition of bacterial growth incubated for 24 hrs by CLSI based method; format: functional; how it was run: as §2
Enterococcus faecium = assay: Antibacterial activity against Enterococcus faecium ATCC19579 assessed as inhibition of bacterial growth incubated for 24 hrs by CLSI based method; format: functional; how it was run: as §2
Enterococcus faecalis [22] = assay: Antibacterial activity against Enterococcus faecalis ATCC700802 assessed as inhibition of bacterial growth incubated for 24 hrs by CLSI based method; format: functional; how it was run: as §2
Staphylococcus simulans [23] = assay: Antibacterial activity against Staphylococcus simulans assessed as inhibition of protein synthesis at 0.5 to 5 times MIC measured upto 60 mins by [3H]-L-isoleucine incorporation based scintillation counter analysis; format: functional, organism-based; settings: DDE = dose-dependent effect; how it was run: as §5

Question: With `O=c1cc(C(F)(F)F)[nH]c2cc(F)cc(Nc3ccc(C(F)(F)F)cn3)c12` as the compound, how does the Activity (Erythrocyte) read?
Answer: Its Activity is “Non-Toxic”.

Question: What about the MIC (Staphylococcus aureus [1]) of the same compound?
Answer: The MIC was 1 µg/mL (≈ 2.56 µM).

Question: Which Activity (Erythrocyte) does the source give for `Fc1ccc2c(Nc3ccc(C(F)(F)F)cn3)cc(C(F)(F)F)nc2c1` here?
Answer: Its Activity is “Non-Toxic”.

Question: And the MIC (Staphylococcus aureus [1])?
Answer: The MIC was 1 µg/mL (≈ 2.66 µM).

Question: Which results are given for `FC(F)(F)c1ccc(Nc2cc(C(F)(F)F)nc3cc(C(F)(F)F)ccc23)nc1`?
Answer: MIC [2]: 0.125 µg/mL (≈ 0.294 µM); inhibition (INH) (Staphylococcus simulans [3]): 100%; Activity (Cell membrane [4]): Active; MIC (Enterococcus faecalis [5]): 1 µg/mL (≈ 2.35 µM); MIC (Escherichia coli): > 128 µg/mL; MIC (Staphylococcus aureus [6]): 4 µg/mL; MIC (Klebsiella pneumoniae): > 128 µg/mL; inhibition (Staphylococcus simulans [7]): Dde; Activity (Cell membrane [8]): Active; MIC (Staphylococcus aureus [9]): 0.25 µg/mL (≈ 0.588 µM); MBC (Staphylococcus aureus [10]): 8 µg/mL (≈ 18.8 µM); Activity (Cell membrane [11]): Active; MIC (Staphylococcus aureus [12]): 0.125 µg/mL (≈ 0.294 µM); MIC (Candida albicans): > 256 µg/mL; inhibition (Staphylococcus simulans [13]): Dde; inhibition (INH) (Staphylococcus simulans [14]): 100%; MIC (Staphylococcus aureus [15]): 0.25 µg/mL (≈ 0.588 µM); MIC (Staphylococcus aureus [16]): 0.25 µg/mL (≈ 0.588 µM); MIC (Enterobacter cloacae): > 128 µg/mL; MIC [17]: 0.5 µg/mL; MIC (Staphylococcus aureus [1]): 0.25 µg/mL (≈ 0.588 µM); inhibition (INH) (Staphylococcus simulans [18]): 100%; inhibition (INH) (Staphylococcus simulans [19]): 100%; Activity (Cell membrane [20]): Active; MIC (Staphylococcus aureus [21]): 0.25 µg/mL (≈ 0.588 µM); MIC (Enterococcus faecium): 1 µg/mL (≈ 2.35 µM); MIC (Enterococcus faecalis [22]): 16 µg/mL (≈ 37.6 µM); inhibition (Staphylococcus simulans [23]): Dde
